Reference: ChEMBL document CHEMBL1240464, “Synthesis, structure and in vitro antibacterial activities of new hybrid disinfectants quaternary ammonium compounds: pyridinium and quinolinium stilbene benzenesulfonates” (2010)
Converted amounts (≈) assume the structure as drawn. The source made the active and inactive calls. The calls are words filed in the database; no cut-off is given here.

Tests used:
[1] = test system: Pseudomonas aeruginosa; test: Antibacterial activity against Pseudomonas aeruginosa at up to 300 ug/ml after 8 to 12 hrs by colorimetric microdilution broth technique; assay type: functional, organism-based
Procedure, shortened: (§1)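 Broth microdilution in RPMI1640. Bacterial suspension in RPMI1640 is mixed with 1% Alamar Blue. Sample dissolved in DMSO at 25 mg/ml (stock) is added to the first row, then serially diluted two-fold down the plate to 128-fold. Plates are incubated at 37 °C for 8–12 h. MIC is the lowest concentration preventing the Alamar Blue change from blue to red. At least three repeats.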

[2] = test system: Shigella sonnei; test: Antibacterial activity against Shigella sonnei after 8 to 12 hrs by colorimetric microdilution broth technique; assay type: functional; procedure, shortened: as §1
[3] = test system: Bacillus subtilis; test: Antibacterial activity against Bacillus subtilis after 8 to 12 hrs by colorimetric microdilution broth technique; assay type: functional; procedure, shortened: as §1
[4] = test system: Enterococcus faecalis; test: Antibacterial activity against Enterococcus faecalis TISTR459 after 8 to 12 hrs by colorimetric microdilution broth technique; assay type: functional
Procedure, shortened: (§2)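 Broth microdilution with a colorimetric read-out. Bacteria were suspended in RPMI1640 with 1% Alamar Blue. Compound was dissolved in DMSO as a 25 mg/ml stock and added to the first row, then serially halved to a 128-fold final dilution. Plates were incubated at 37 °C for 8–12 h. MIC was the lowest concentration preventing the blue-to-red indicator change. Each assay was run at least three times.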

[5] = test system: Staphylococcus aureus; test: Antibacterial activity against methicillin-resistant Staphylococcus aureus ATCC 43300 after 8 to 12 hrs by colorimetric microdilution broth technique; assay type: functional; procedure, shortened: as §2
[6] = test system: Enterococcus faecalis; test: Antibacterial activity against vancomycin-resistant Enterococcus faecalis ATCC 51299 after 8 to 12 hrs by colorimetric microdilution broth technique; assay type: functional; procedure, shortened: as §2
[7] = test system: Enterococcus faecalis; test: Antibacterial activity against Enterococcus faecalis TISTR459 at up to 300 ug/ml after 8 to 12 hrs by colorimetric microdilution broth technique; assay type: functional, organism-based; procedure, shortened: as §1
[8] = test system: Shigella sonnei; test: Antibacterial activity against Shigella sonnei at up to 300 ug/ml after 8 to 12 hrs by colorimetric microdilution broth technique; assay type: functional, organism-based; procedure, shortened: as §1
[9] = test system: Staphylococcus aureus; test: Antibacterial activity against Staphylococcus aureus TISTR517 at up to 300 ug/ml after 8 to 12 hrs by colorimetric microdilution broth technique; assay type: functional, organism-based; procedure, shortened: as §1
[10] = test system: Salmonella typhi; test: Antibacterial activity against Salmonella typhi after 8 to 12 hrs by colorimetric microdilution broth technique; assay type: functional, Salmonella enterica subsp. enterica serovar Typhi; settings: Salmonella enterica; procedure, shortened: as §2
[11] = test system: Salmonella typhi; test: Antibacterial activity against Salmonella typhi at up to 300 ug/ml after 8 to 12 hrs by colorimetric microdilution broth technique; assay type: functional, organism-based; settings: Salmonella enterica subsp. enterica serovar Typhi; procedure, shortened: as §2
[12] = test system: Pseudomonas aeruginosa; test: Antibacterial activity against Pseudomonas aeruginosa after 8 to 12 hrs by colorimetric microdilution broth technique; assay type: functional; procedure, shortened: as §1
[13] = test system: Staphylococcus aureus; test: Antibacterial activity against Staphylococcus aureus TISTR517 after 8 to 12 hrs by colorimetric microdilution broth technique; assay type: functional; procedure, shortened: as §1
[14] = test system: Enterococcus faecalis; test: Antibacterial activity against vancomycin-resistant Enterococcus faecalis ATCC 51299 at up to 300 ug/ml after 8 to 12 hrs by colorimetric microdilution broth technique; assay type: functional, organism-based; procedure, shortened: as §2
[15] = test system: Bacillus subtilis; test: Antibacterial activity against Bacillus subtilis at up to 300 ug/ml after 8 to 12 hrs by colorimetric microdilution broth technique; assay type: functional, organism-based; procedure, shortened: as §1

SMILES	MIC [2] [µg/mL]	MIC [3] [µg/mL]	MIC [4] [µg/mL]	MIC [5] [µg/mL]	MIC [6] [µg/mL]	MIC [10] [µg/mL]	MIC [13] [µg/mL]	other results
CCOc1ccc(/C=C/c2ccc3ccccc3[n+]2C)cc1.Nc1ccc(S(=O)(=O)[O-])cc1 [listing 1 of 2 here]								MIC [1]: inactive
CCOc1ccc(/C=C/c2ccc3ccccc3[n+]2C)cc1.O=S(=O)([O-])c1ccc(Cl)cc1	300	75	75	2.34	150			
CN(C)c1ccc(/C=C/c2cccc[n+]2C)cc1								MIC [7]: inactive; MIC [8]: inactive; MIC [9]: inactive
CCOc1ccc(/C=C/c2cccc[n+]2C)cc1.O=S(=O)([O-])c1ccc(Br)cc1 [listing 1 of 2 here]	300			18.8		300		
CCOc1ccc(/C=C/c2ccc3ccccc3[n+]2C)cc1								MIC [1]: inactive; MIC [11]: inactive; MIC [9]: inactive
CCOc1ccc(/C=C/c2cccc[n+]2C)cc1.Nc1ccc(S(=O)(=O)[O-])cc1 [listing 1 of 2 here]				75				
CN[C@H](CC(C)C)C(=O)N[C@H]1C(=O)N[C@@H](CC(N)=O)C(=O)N[C@H]2C(=O)N[C@H]3C(=O)N[C@H](C(=O)N[C@H](C(=O)O)c4cc(O)cc(O)c4-c4cc3ccc4O)[C@H](O)c3ccc(c(Cl)c3)Oc3cc2cc(c3O[C@@H]2O[C@H](CO)[C@@H](O)[C@H](O)[C@H]2O[C@H]2C[C@](C)(N)[C@H](O)[C@H](C)O2)Oc2ccc(cc2Cl)[C@H]1O [VANCOMYCIN]	2.34 (≈ 1.61 µM)	2.34 (≈ 1.61 µM)	9.38 (≈ 6.47 µM)	< 2.34	2.34 (≈ 1.61 µM)	2.34 (≈ 1.61 µM)	9.37 (≈ 6.47 µM)	MIC [12]: 2.34 µg/mL (≈ 1.61 µM)
CCOc1ccc(/C=C/c2ccc3ccccc3[n+]2C)cc1.O=S(=O)([O-])c1ccc(Br)cc1 [listing 1 of 2 here]	75	18.8	37.5	2.34	18.8		300	
CCOc1ccc(/C=C/c2cccc[n+]2C)cc1.[I-]	300			37.5				
CN(C)c1ccc(/C=C/c2cccc[n+]2C)cc1.O=S(=O)([O-])c1ccc(Cl)cc1		300		37.5	150	300		MIC [12]: 300 µg/mL
CCOc1ccc(/C=C/c2ccc3ccccc3[n+]2C)cc1.[I-]	150	37.5	75	2.34	37.5			
CCOc1ccc(/C=C/c2cccc[n+]2C)cc1								MIC [14]: inactive; MIC [7]: inactive; MIC [15]: inactive; MIC [1]: inactive; MIC [8]: inactive; MIC [11]: inactive; MIC [9]: inactive
CCOc1ccc(/C=C/c2cccc[n+]2C)cc1.Nc1ccc(S(=O)(=O)[O-])cc1 [listing 2 of 2 here]								MIC [14]: inactive; MIC [7]: inactive; MIC [15]: inactive; MIC [1]: inactive; MIC [8]: inactive; MIC [11]: inactive; MIC [9]: inactive
CN(C)c1ccc(/C=C/c2ccc3ccccc3[n+]2C)cc1.COc1ccc(S(=O)(=O)[O-])cc1 [listing 1 of 2 here]	150	75	150	2.34	150			
CN(C)c1ccc(/C=C/c2ccc3ccccc3[n+]2C)cc1.COc1ccc(S(=O)(=O)[O-])cc1 [listing 2 of 2 here]								MIC [1]: inactive; MIC [11]: inactive; MIC [9]: inactive
CCOc1ccc(/C=C/c2ccc3ccccc3[n+]2C)cc1.Cc1ccc(S(=O)(=O)[O-])cc1	150	9.37	37.5	2.34	37.5			
CN(C)c1ccc(C=Cc2cccc[n+]2C)cc1.[I-]	300	300	300	37.5	300	300	300	MIC [12]: 300 µg/mL
CCOc1ccc(/C=C/c2ccc3ccccc3[n+]2C)cc1.Nc1ccc(S(=O)(=O)[O-])cc1 [listing 2 of 2 here]	75	37.5	37.5	4.68	75	75	37.5	
CCOc1ccc(/C=C/c2cccc[n+]2C)cc1.O=S(=O)([O-])c1ccc(Br)cc1 [listing 2 of 2 here]								MIC [14]: inactive; MIC [7]: inactive; MIC [15]: inactive; MIC [1]: inactive; MIC [9]: inactive

SMILES	MIC [2] [µg/mL]	MIC [3] [µg/mL]	MIC [4] [µg/mL]	MIC [5] [µg/mL]	MIC [6] [µg/mL]	MIC [10] [µg/mL]	MIC [13] [µg/mL]	other results
CN(C)c1ccc(/C=C/c2ccc3ccccc3[n+]2C)cc1.O=S(=O)([O-])c1ccc(Br)cc1	2.34	2.34	2.34	2.34	2.34	300	2.34	MIC [12]: 300 µg/mL
CN(C)c1ccc(/C=C/c2cccc[n+]2C)cc1.Nc1ccc(S(=O)(=O)[O-])cc1 [listing 1 of 2 here]								MIC [7]: inactive; MIC [15]: inactive; MIC [1]: inactive; MIC [8]: inactive; MIC [11]: inactive; MIC [9]: inactive
CN(C)c1ccc(/C=C/c2cccc[n+]2C)cc1.O=S(=O)([O-])c1ccc(Br)cc1 [listing 1 of 2 here]				75				
CCOc1ccc(/C=C/c2ccc3ccccc3[n+]2C)cc1.COc1ccc(S(=O)(=O)[O-])cc1 [listing 1 of 2 here]	150	18.8	75	2.34	18.8			
CCOc1ccc(/C=C/c2cccc[n+]2C)cc1.O=S(=O)([O-])c1ccc(Cl)cc1				75				
CN(C)c1ccc(/C=C/c2ccc3ccccc3[n+]2C)cc1.Cc1ccc(S(=O)(=O)[O-])cc1	2.34	2.34	2.34	2.34	2.34	300	2.34	MIC [12]: 300 µg/mL
CN(C)c1ccc(/C=C/c2cccc[n+]2C)cc1.Nc1ccc(S(=O)(=O)[O-])cc1 [listing 2 of 2 here]				37.5	300			
CN(C)c1ccc(/C=C/c2cccc[n+]2C)cc1.O=S(=O)([O-])c1ccc(Br)cc1 [listing 2 of 2 here]								MIC [14]: inactive; MIC [7]: inactive; MIC [15]: inactive; MIC [1]: inactive; MIC [8]: inactive; MIC [11]: inactive; MIC [9]: inactive
CCOc1ccc(/C=C/c2ccc3ccccc3[n+]2C)cc1.O=S(=O)([O-])c1ccc(Br)cc1 [listing 2 of 2 here]								MIC [1]: inactive; MIC [11]: inactive
CCOc1ccc(/C=C/c2cccc[n+]2C)cc1.COc1ccc(S(=O)(=O)[O-])cc1 [listing 1 of 2 here]				150				
CN(C)c1ccc(/C=C/c2ccc3ccccc3[n+]2C)cc1.O=S(=O)([O-])c1ccc(Cl)cc1	2.34	2.34	2.34	2.34	2.34	300	2.34	MIC [12]: 300 µg/mL
CCOc1ccc(/C=C/c2ccc3ccccc3[n+]2C)cc1.COc1ccc(S(=O)(=O)[O-])cc1 [listing 2 of 2 here]								MIC [1]: inactive; MIC [11]: inactive; MIC [9]: inactive
CN(C)c1ccc(/C=C/c2cccc[n+]2C)cc1.Cc1ccc(S(=O)(=O)[O-])cc1	300	150	300	37.5	300	300	300	MIC [12]: 150 µg/mL
CN(C)c1ccc(/C=C/c2ccc3ccccc3[n+]2C)cc1.[I-]	4.68	9.37	18.8	9.37	4.68	300	18.8	MIC [12]: 300 µg/mL
CN(C)c1ccc(/C=C/c2ccc3ccccc3[n+]2C)cc1.Nc1ccc(S(=O)(=O)[O-])cc1	75	18.8	75	2.34	18.8	75	75	MIC [12]: 150 µg/mL
CN(C)c1ccc(/C=C/c2cccc[n+]2C)cc1.COc1ccc(S(=O)(=O)[O-])cc1	150	150	150	75	150	150	150	MIC [12]: 150 µg/mL
CCOc1ccc(/C=C/c2cccc[n+]2C)cc1.COc1ccc(S(=O)(=O)[O-])cc1 [listing 2 of 2 here]								MIC [14]: inactive; MIC [7]: inactive; MIC [15]: inactive; MIC [1]: inactive; MIC [8]: inactive; MIC [11]: inactive; MIC [9]: inactive
CCOc1ccc(/C=C/c2cccc[n+]2C)cc1.Cc1ccc(S(=O)(=O)[O-])cc1	150	300	150	37.5	300	150	150	MIC [12]: 37.5 µg/mL
